In ChEMBL document CHEMBL1149179, “Synthesis and biological evaluation of a new class of geldanamycin derivatives as potent inhibitors of Hsp90” (J Med Chem, 2004) one finds IC50 and Ratio data, which are given here for four compounds.

The target in test [1] is T1, Heat shock protein HSP90 (Homo sapiens, UniProt P07900+P08238). Kind of test: Concentration required to inhibit biotin-GM binding to recombinant heat shock protein 90(rHsp90). In kind it is protein assay. The procedure, abridged: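 rHsp90 coated in PBS overnight at 4 °C. Compound at 100–0.3 µM or DMSO for 60 min at 37 °C. Then 10 µM biotinylated geldanamycin 60 min and 20 µg/mL streptavidin-phycoerythrin 60 min, both at 37 °C, with washes between. Fluorescence read at ex 485/em 580 nm, minus an uncoated-well background. % binding inhibition calculated versus DMSO.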

The target of test [2] is T1, Heat shock protein HSP90. Kind of test: Concentration of test compound required for inhibition of binding of rHsp90 in MCF-7 cell lysate. It counts as cell-based. The procedure, abridged: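 Lysate incubated ± compound 30 min at 4 °C, then with biotin-GM on streptavidin magnetic beads 1 h at 4 °C. Beads washed three times and boiled in SDS sample buffer. Bound Hsp90 detected by Western blot and band quantitation. IC50 taken as half-maximal inhibition of binding.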

Test [3] has as its target T1, Heat shock protein HSP90. Kind of test: (§1) Concentration required to inhibit Bis-ANS activity by recombinant heat shock protein 90 (rHSP90) conformational assay. The procedure, abridged:
(§2)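 Compound at 100–0.3 µM or DMSO for 60 min at 37 °C, then bis-ANS (0.1 mM stock) for 30 min at 37 °C. Fluorescence read at ex 393/em 484 nm, minus a no-protein background. IC50 = 50% inhibition of bis-ANS signal versus DMSO; n = 2.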

Test [4] has as its target T1, Heat shock protein HSP90. The experiment in a line: […] human epidermal growth factor 2 (Her-2) degradation in MCF-7 cells. It counts as cell-based. As to conditions: mcf7. The procedure, abridged: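 MCF7 cells in DMEM with 10% FBS and 10 mM HEPES, treated at 65–70% confluence with compound (1000 nM down to 3 nM, half-log steps) for 16 h. Trypsinized cells stained with PE anti-Her-2 or PE isotype control (1 µg/mL, 15 min). Flow cytometry with 10,000 events; control-subtracted mean fluorescence versus DMSO cells. EC50 = 50% Her-2 degradation; n = 2.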

A short description of test [5]: Ratio of inhibitory concentration of rHsp90 and cell lysate Hsp90.
The test system of test [6] is MCF7. The experiment in a line: Inhibitory concentration of compound against MCF-7 cells by MTS assay. As to conditions: Homo sapiens. It counts as functional, cell-based. The procedure, abridged:
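MCF7 cells seeded at 2000/well in DMEM with 10% FBS and left overnight to adhere; final culture volume 100 µL. Viability read with MTS/PMS (mixed 20:1, 20 µL per well) as A490 after 2-4 h, with cell-free medium plus MTS-PMS as background. % viable cells taken relative to untreated cells; IC50 is the concentration giving 50% viable cells; n = 2.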

A short description of test [7]: as §1. Set-up: species or system Homo sapiens. The procedure, abridged: as §2

Structures are written as SMILES.

Usually IC50 stands for the concentration that inhibits the measured activity by half. `CCN(Cc1ccccc1)Cc1ccc(C(=O)NC2=C3C[C@@H](C)C[C@H](OC)[C@H](O)[C@@H](C)/C=C(\C)[C@H](OC(N)=O)[C@@H](OC)/C=C\C=C(/C)C(=O)NC(=CC2=O)C3=O)cc1`: the IC50 worked out at 1.1 µM in test [1]; 0.012 µM in test [2]; 1 µM in test [3]; 0.14 µM in test [4]; 0.2 µM in test [6]. Moreover, the Ratio in test [5] was 92.

`CO[C@H]1/C=C\C=C(/C)C(=O)NC2=CC(=O)C(NC(=O)c3ccc(CN(C)C)cc3)=C(C[C@@H](C)C[C@H](OC)[C@H](O)[C@@H](C)/C=C(\C)[C@@H]1OC(N)=O)C2=O`: the IC50 in test [1] was 17 µM; in test [2], 0.015 µM; in test [3] it was 3 µM; in test [4] it was 1.7 µM; in test [6], more than 30 µM. In test [5], the Ratio amounted to 200.

As to `CO[C@H]1/C=C\C=C(/C)C(=O)NC2=CC(=O)C(NC(=O)c3ccc(CN4CCN(c5ccc(Cl)cc5)CC4)cc3)=C(C[C@@H](C)C[C@H](OC)[C@H](O)[C@@H](C)/C=C(\C)[C@@H]1OC(N)=O)C2=O`, the half-inhibitory concentration (IC50) in test [1] stood at 1 µM; in test [2] it was 0.009 µM; in test [3], 1 µM; in test [4], 0.25 µM; in test [6], 0.15 µM. Besides, the Ratio in test [5] came to 111.

On to `C=CCNC1=C2C[C@@H](C)C[C@H](OC)[C@H](O)[C@@H](C)/C=C(\C)[C@H](OC(N)=O)[C@@H](OC)/C=C/C=C(\C)C(=O)NC(=CC1=O)C2=O`, for which the IC50 in test [7] was found to be 0.7 µM. The Ratio in test [5] is 40.
